The target in assay [1] is Muscarinic acetylcholine receptor M3 (Rattus norvegicus, UniProt P08483). The assay can be described thus: Displacement of [3H]NMS from muscarinic M3 receptor in Sprague-Dawley rat submandibulary gland after 60 mins. The gist of the method: (§1)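 Membranes from male SD rat (220–250 g) left atria (M2) or submandibulary glands (M3). Tissue homogenised in ice-cold 0.32 M sucrose/50 mM Tris pH 7.4, then spun at 1000g and 20000g, all steps at 4 °C. Membranes (0.1 mg protein) incubated 60 min at 37 °C with 0.4 nM [3H]NMS plus increasing test concentrations. Filtration read-out. IC50 converted to Ki by Cheng–Prusoff, mean SEM.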
Chain of Muscarinic acetylcholine receptor M3 (Rattus norvegicus, UniProt P08483) (P08483 whole entry): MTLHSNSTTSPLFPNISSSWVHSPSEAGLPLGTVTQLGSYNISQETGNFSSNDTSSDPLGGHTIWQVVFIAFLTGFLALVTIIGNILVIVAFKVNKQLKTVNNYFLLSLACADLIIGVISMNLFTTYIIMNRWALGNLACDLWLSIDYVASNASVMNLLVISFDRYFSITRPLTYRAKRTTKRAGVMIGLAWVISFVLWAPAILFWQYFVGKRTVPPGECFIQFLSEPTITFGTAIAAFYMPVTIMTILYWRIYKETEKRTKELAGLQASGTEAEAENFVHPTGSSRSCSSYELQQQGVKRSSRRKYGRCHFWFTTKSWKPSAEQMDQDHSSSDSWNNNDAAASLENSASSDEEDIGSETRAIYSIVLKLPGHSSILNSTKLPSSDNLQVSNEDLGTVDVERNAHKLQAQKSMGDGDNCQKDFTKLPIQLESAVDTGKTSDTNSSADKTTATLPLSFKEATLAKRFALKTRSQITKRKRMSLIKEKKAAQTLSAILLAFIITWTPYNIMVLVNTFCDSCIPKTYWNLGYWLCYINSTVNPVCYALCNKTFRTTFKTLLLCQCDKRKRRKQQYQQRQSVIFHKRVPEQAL
In general terms: Loss of bound radioactivity is the signal in a displacement assay; it reports binding, not function.

Assay [2] concerns the target T1, Muscarinic acetylcholine receptor M2 (Rattus norvegicus, UniProt P10980).
T1 sequence (P10980 whole entry): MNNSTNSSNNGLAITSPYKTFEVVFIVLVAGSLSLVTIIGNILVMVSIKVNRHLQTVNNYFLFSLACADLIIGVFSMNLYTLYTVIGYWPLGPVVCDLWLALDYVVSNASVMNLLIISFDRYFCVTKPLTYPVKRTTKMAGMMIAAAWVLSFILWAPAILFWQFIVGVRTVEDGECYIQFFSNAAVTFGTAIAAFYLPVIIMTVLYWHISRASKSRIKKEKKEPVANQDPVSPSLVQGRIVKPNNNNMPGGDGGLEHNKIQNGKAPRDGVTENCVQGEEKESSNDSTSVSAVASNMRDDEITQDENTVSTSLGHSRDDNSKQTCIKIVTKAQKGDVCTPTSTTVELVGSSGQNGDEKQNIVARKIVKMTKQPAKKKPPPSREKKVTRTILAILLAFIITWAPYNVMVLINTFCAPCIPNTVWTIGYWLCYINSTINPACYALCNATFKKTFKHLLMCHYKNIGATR
The assay is described as follows: Displacement of [3H]NMS from muscarinic M2 receptor in Sprague-Dawley rat left atria after 60 mins. The gist of the method:
as §1

Another assay concerns the target T2, Muscarinic receptor 2 (Cavia porcellus, UniProt Q8VH27).
T2 sequence (Q8VH27 whole entry): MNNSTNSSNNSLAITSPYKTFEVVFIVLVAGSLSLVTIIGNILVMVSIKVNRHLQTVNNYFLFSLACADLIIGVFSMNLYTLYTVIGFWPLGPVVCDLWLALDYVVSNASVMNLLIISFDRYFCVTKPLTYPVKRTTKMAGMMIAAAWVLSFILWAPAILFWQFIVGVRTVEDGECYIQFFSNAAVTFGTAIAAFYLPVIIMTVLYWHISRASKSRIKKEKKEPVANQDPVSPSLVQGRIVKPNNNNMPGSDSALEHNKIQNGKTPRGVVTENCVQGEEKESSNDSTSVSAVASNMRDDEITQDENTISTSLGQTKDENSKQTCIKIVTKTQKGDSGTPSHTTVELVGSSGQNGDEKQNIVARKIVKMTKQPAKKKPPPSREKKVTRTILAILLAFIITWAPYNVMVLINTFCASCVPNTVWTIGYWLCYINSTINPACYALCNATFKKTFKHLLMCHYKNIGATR
The assay can be described thus: Antagonist activity at muscarinic M2 receptor in guinea pig left atria assessed as inhibition of carbachol-induced […]. To be noted: read-out: pA2 (converted). The gist of the method: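 Isolated left atria in Kreb's solution under 500 mg tension, stabilised 45 min, then electrically paced (2 Hz, 6 ms, 10 V square-wave submaximal pulses). Inotropic response recorded isometrically. Cumulative carbachol curves expressed as % of contraction before agonist. Antagonist tested at two or three concentrations. pA2 obtained by Schild analysis.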

Assay [3] deals with Muscarinic receptor M2 and M3 (Rattus norvegicus) (UniProt P08483+P10980). The assay is described as follows: Selectivity ratio of Ki for muscarinic M2 receptor in Sprague-Dawley rat left atria to Ki for muscarinic M3 receptor in Sprague-Dawley rat submandibulary gland.
Chain of Muscarinic receptor M2 and M3 (Rattus norvegicus) (P08483 whole entry, looked up, one chain of several): as the sequence (P08483 whole entry) above
For assay [4], the target named is Muscarinic acetylcholine receptor M3 (Cavia porcellus, UniProt Q8VH26). The assay can be described thus: Antagonist activity at muscarinic M3 receptor in guinea pig ilea assessed as inhibition of carbachol-induced contraction. The note with it: read-out: pA2 (converted). The gist of the method: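 Ileal strips (1.5 cm) in 10 ml baths of Kreb's solution under 1000 mg load, equilibrated 30 min with fluid changed every 15 min. Isotonic recording. Cumulative carbachol curve with roughly 3-fold steps, each added once the prior response was steady. Responses expressed as % of control maximum. Antagonist at three concentrations. pA2 by Schild analysis.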
Chain of Muscarinic acetylcholine receptor M3 (Cavia porcellus, UniProt Q8VH26) (Q8VH26 whole entry): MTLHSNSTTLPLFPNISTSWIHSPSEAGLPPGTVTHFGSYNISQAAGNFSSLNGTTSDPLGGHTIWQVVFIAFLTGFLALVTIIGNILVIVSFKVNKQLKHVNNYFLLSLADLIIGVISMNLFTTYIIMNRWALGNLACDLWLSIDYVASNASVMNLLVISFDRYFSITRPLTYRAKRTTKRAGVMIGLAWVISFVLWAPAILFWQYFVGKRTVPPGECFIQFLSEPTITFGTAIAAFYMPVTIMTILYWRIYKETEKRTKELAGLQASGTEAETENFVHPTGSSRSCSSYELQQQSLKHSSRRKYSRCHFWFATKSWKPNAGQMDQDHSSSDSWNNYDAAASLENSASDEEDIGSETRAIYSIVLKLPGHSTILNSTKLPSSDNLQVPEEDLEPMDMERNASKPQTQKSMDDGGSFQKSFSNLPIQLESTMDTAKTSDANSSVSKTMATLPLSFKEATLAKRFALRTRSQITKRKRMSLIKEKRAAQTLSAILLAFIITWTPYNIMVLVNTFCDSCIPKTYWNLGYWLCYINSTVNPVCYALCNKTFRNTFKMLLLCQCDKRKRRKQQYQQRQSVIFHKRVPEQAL

One may read the Ki as the equilibrium dissociation constant of an inhibitor or competing ligand from its target. Higher therefore signals a looser hold on the target. As to `CC(=O)O[C@H]1C[C@@H]2C[C@@H](OC(=O)c3ccccc3)C[C@@H]1N2C`, the figures for the inhibition constant (Ki) in assay [1] and in assay [2] were 2.7 µM and 10.7 µM, respectively. In addition, the Kb is 1320 nM at Muscarinic receptor 2 and 309 nM in assay [4]. In addition, the Ratio Ki in assay [3] was 4.
Turning to `CC(=O)O[C@H]1C[C@@H]2C[C@@H](OC(=O)c3ccccc3Cl)C[C@@H]1N2C`, the Ki in assay [1] was 1.4 µM; in assay [2], 8.8 µM. Further, the Kb was 631 nM at Muscarinic receptor 2 and 275 nM in assay [4]. In assay [3], the Ratio Ki was 6.3.
`CC(=O)O[C@H]1C[C@@H]2C[C@@H](OC(=O)c3ccccc3[N+](=O)[O-])C[C@@H]1N2C`: the figures for the Ki in assay [1] and in assay [2] were 3.7 µM and 9.8 µM, respectively. Further, the Kb was 851 nM on Muscarinic receptor 2 and 389 nM in assay [4]. The Ratio Ki in assay [3] was 2.6.
For `CC(=O)O[C@@H]1C[C@@H]2C[C@H](OC(=O)c3ccccc3[N+](=O)[O-])C[C@@H]1N2C`, the Ki in assay [1] is 66 µM; in assay [2], 84 µM. In assay [3], the Ratio Ki came out at 1.3.
Regarding `CC(=O)O[C@@H]1C[C@@H]2C[C@H](OC(=O)Cc3ccccc3)C[C@@H]1N2C`, the Ki in assay [1] was 95 µM; in assay [2], 86 µM. In addition, in assay [3], the Ratio Ki is 0.9.
Taken in the same sequence, the figures for `CC(=O)O[C@@H]1C[C@@H]2C[C@H](OC(=O)c3ccccc3Cl)C[C@@H]1N2C` were 83 µM, 95 µM and 1.1.
With `CC(=O)O[C@H]1C[C@@H]2C[C@@H](OC(=O)Cc3ccccc3)C[C@@H]1N2C`, the Ki in assay [1] stood at 0.92 µM; in assay [2], 12 µM. Besides, the figures for the Kb (on Muscarinic receptor 2; in assay [4]) were 1100 nM and 123 nM, respectively. In addition, in assay [3], the Ratio Ki worked out at 13.
With `CC(=O)O[C@@H]1C[C@@H]2C[C@H](OC(=O)c3ccccc3)C[C@@H]1N2C`, the Ki in assay [1] was determined as 71 µM; in assay [2], 77 µM. In addition, the Ratio Ki in assay [3] stood at 1.1.

For the origin of these results see ChEMBL document CHEMBL2321697, “The effect of absolute configuration on activity, subtype selectivity (M3/M2) of 3α-acyloxy-6β-acetoxyltropane derivatives as muscarinic M3 receptor antagonists” (Bioorg Med Chem, 2013).
